{"data": "Assay results pooled from the literature", "note": "Compare with care: the assays were run in different laboratories."}
{"Compound": "Cc1ccc(-c2nc3ccc(C)cn3c2CC(=O)N(C)C)cc1", "target or system": "Mycobacterium kansasii", "test": "microbial growth", "conditions": "6 days", "quantity": "MIC", "result": "> 50 µM"}
{"Compound": "N#CC(C#N)=NNc1cccc(Cl)c1", "target or system": "human Hepatocyte", "test": "cell growth or viability", "quantity": "IC50", "result": "4.81 µM"}
{"Compound": "COC(=O)c1cc(-c2cccc(NC(=S)NC3CCCCC3)c2)on1", "target or system": "Acinetobacter baumannii", "test": "microbial growth, broth dilution", "system": "BAA1605", "quantity": "MIC", "result": "> 64 µg/mL"}
{"Compound": "COc1cccc2c1C(=O)c1c(O)c3c(c(O)c1C2=O)C[C@@](O)(C(=O)CO)C[C@@H]3O[C@H]1C[C@H](N)[C@H](O)[C@H](C)O1", "target or system": "SK-MEL", "test": "cell growth or viability", "conditions": "48 h", "quantity": "IC50", "result": "1.1 µg/mL"}
{"Compound": "C=C1CC[C@H](O)C/C1=C/C=C1\\CCC[C@]2(C)[C@@H]([C@H](C)CCCC(C)C)CC[C@@H]12", "target or system": "Hepatitis C virus", "test": "viral replication, inhibitor, luciferase", "system": "GETYPE2A", "conditions": "72 h, replicon", "quantity": "EC50", "result": "12.3 µM"}
{"Compound": "COc1ccc2[nH]cc(CCNc3nccc(Nc4cccc5c4ccn5C)n3)c2c1", "target or system": "BXPC-3", "test": "cell growth or viability, fluorescence", "conditions": "72 h", "quantity": "IC50", "result": "0.008 µM"}
{"Compound": "CN[C@@H]1[C@H](O)[C@H](NC)[C@H]2O[C@@]3(O)C(=O)C[C@@H](C)O[C@H]3O[C@@H]2[C@H]1O", "target or system": "Proteus mirabilis", "test": "microbial growth, broth dilution", "system": "ATCC25933", "quantity": "MIC", "result": "> 200 µg/mL"}
{"Compound": "COc1ccc(/C=C\\c2cc(F)c(OC)c(OC)c2)cc1O", "target or system": "BXPC-3", "test": "cell growth or viability, SRB", "conditions": "48 h", "quantity": "GI50", "result": "0.745 µg/mL"}
{"Compound": "Cl.Oc1cccc2c1[nH]c1c(C3=CC4(O)CC/C=C\\CCCCN5CCC3C3(CC6/C=C\\CCCCN6C43)C5)nccc12 (single isomer, unassigned; (+))", "target or system": "SK-MEL", "test": "cell growth or viability, neutral red", "conditions": "48 h", "quantity": "IC50", "result": "0.78 µg/mL"}
{"Compound": "C1COCCN1.COc1ccc(/C=C\\c2cc(I)c(OC)c(I)c2)cc1OP(=O)(O)O", "target or system": "BXPC-3", "test": "cell growth or viability, SRB", "conditions": "48 h", "quantity": "GI50", "result": "0.35 µg/mL"}
{"Compound": "CO[C@H]1/C=C/O[C@@]2(C)Oc3c(C)c(O)c4c(O)c(c(/C=N/N5CCN(C)CC5)c(O)c4c3C2=O)NC(=O)/C(C)=C\\C=C\\[C@H](C)[C@H](O)[C@@H](C)[C@@H](O)[C@@H](C)[C@H](OC(C)=O)[C@@H]1C", "target or system": "Mycobacterium kansasii", "test": "microbial growth", "conditions": "6 days", "quantity": "MIC", "result": "< 0.78 µM"}
{"Compound": "COC(=O)c1cc(-c2cccc(NC(=S)Nc3ccc([N+](=O)[O-])cc3)c2)on1", "target or system": "Acinetobacter baumannii", "test": "microbial growth, broth dilution", "system": "BAA1605", "quantity": "MIC", "result": "> 64 µg/mL"}
{"Compound": "Cl.O[C@]12C=C(c3nccc4c3[nH]c3ccccc34)[C@@H]3CCN(CCCC/C=C\\CC1)C[C@@]31C[C@@H]3/C=C\\CCCCN3[C@H]12", "target or system": "SK-MEL", "test": "cell growth or viability, neutral red", "conditions": "48 h", "quantity": "IC50", "result": "0.57 µg/mL"}
